CHO parental Ca: counter-screen: ATP calcium response change in parental CHO cells; AID 463079; parental CHO-K1, ATP-induced calcium, Fluo-8 fluorescence; inhibition, % at 5.6 µM; actives 0.63% (n = 330,000);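 active means inhibition above that plate's mean sample inhibition plus 3 SD, cut at about 26% in these data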;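 further: 0% = ATP-challenged DMSO wells and 100% = DMSO wells without ATP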
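Assay system: parental CHO cells; Read-out basis: percent inhibition of ATP-evoked calcium rise, normalized to controls; Benchmarks: ATP and no-ATP DMSO wells; Compound dosing: single nominal dose of 5.6 µM per compound; Signal: Fluo-8 calcium dye fluorescence; Also added: ATP as calcium-mobilizing challenge; Repeats: singlicate.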
M1 PAM parental: nonselective activator or artifact in parental CHO-K1 calcium assay; ATP EC20, Fluo-8 calcium fluorescence; 0% at ATP EC20, 100% at ATP max; activation, % at 3 µM; actives 0.02% (n = 360,000); AID 602247;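 active means activation above the run cutoff, the mean activation of all test compounds plus 3 SD, cut at about 40% in these data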;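 further: peak over basal fluorescence ratio in a 140 s read after ATP addition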
CHO-K1 Ca ag: M1 agonist counterscreen hit in parental CHO-K1 cells | Fluo-8 calcium fluorescence; scaled to maximal ATP response, vehicle zero | activation, % at 3 µM | actives 0.48% (n = 360,000); in the data active means activation above about 15%;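 further: untransfected CHO-K1 host cells lacking M1 receptor as counterscreen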
OX1R antag-1: human HCRTR1 antagonism; inhibition, % at 5 µM; CHO/OX1R cells, Fluo-8 calcium fluorescence, orexin A; O43613; actives 0.43% (n = 330,000);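 active means inhibition above its plate's threshold, mean inhibition of all tested compounds on the plate plus 3 SD, cut at about 37% in these data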;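 further: 0% = orexin A challenge wells and 100% = SB-334867-A antagonist wells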
Target sequence (O43613 whole entry, looked up): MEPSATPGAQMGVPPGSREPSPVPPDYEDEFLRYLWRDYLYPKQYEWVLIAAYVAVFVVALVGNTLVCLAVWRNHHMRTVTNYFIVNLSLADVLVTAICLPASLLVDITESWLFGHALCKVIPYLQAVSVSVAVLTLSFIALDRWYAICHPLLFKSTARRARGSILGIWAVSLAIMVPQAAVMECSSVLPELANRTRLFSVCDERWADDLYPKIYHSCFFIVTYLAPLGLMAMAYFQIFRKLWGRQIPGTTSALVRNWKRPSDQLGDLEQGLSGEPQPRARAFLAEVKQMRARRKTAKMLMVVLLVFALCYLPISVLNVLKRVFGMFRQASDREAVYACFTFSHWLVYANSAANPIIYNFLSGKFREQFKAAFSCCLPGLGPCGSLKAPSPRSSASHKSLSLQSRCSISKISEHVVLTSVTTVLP
CHO-K1 Ca antag: M1 antagonist counterscreen hit in parental CHO-K1 cells; AID 602250; ATP-induced calcium, Fluo-8 fluorescence; inhibition, % at 3 µM; actives 0.6% (n = 360,000);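 active means inhibition above a per-plate cutoff, the plate's mean sample inhibition plus 3 SD, cut at about 24% in these data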;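 further: 0% = DMSO plus EC80 ATP and 100% = DMSO alone without ATP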
OX1R antag-2: OX1R (human) antagonism | actives 1.8% (n = 330,000) | inhibition, % at 6.6 µM | O43613 | OX1R-expressing cells, FRET antagonist read-out; in the data active means inhibition mostly above about 38%, no sharp cut-off; inactive means mostly below about 40%;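 further: 0% = agonist challenge alone and 100% = reference antagonist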
* marks the source's active call; other numbers are inactive results; / = no result given. Shown are actives, neighbours in structure and some others; about 2.9% of the full set was active somewhere.

SMILES	CHO parental Ca	M1 PAM parental	CHO-K1 Ca ag	OX1R antag-1	CHO-K1 Ca antag	OX1R antag-2
NC(=O)c1ccsc1NC(=O)COC(=O)Cc1c[nH]c2ccccc12	7	-18	13	2	20	23
Cc1ccc(C)c(NC(=O)COC(=O)CCNC(=O)c2ccco2)c1	-8	6	0	-13	-12	1
O=C(O)C1Nc2ccc(C(F)(F)F)cc2C2OCCC12 (stereo unspecified)	3	7	0	-16	-4	30
CCOC(=O)c1cnc(-c2ccccc2)nc1-c1ccccc1	-18	-5	0	-8	9	26
COC(=O)C(Cc1ccc(OC(=O)c2ccc(Cl)cc2)cc1)N1Cc2ccccc2C1=O (stereo unspecified)	53*	2	9	41*	34*	23
Cc1cccc(NC(=S)N/N=C/c2ccc([N+](=O)[O-])s2)c1	-1	10	3	-11	9	46
O=[N+]([O-])c1ccc(S(=O)(=O)Nc2ccncc2)cc1	15	1	-1	-1	-9	25
O=C(Nc1cccc(F)c1)C1CCN(c2nnnn2-c2ccccc2)CC1	-7	-7	2	-14	28*	16
CC(=O)c1ccc(NC(=O)CCNC(=O)c2ccc(Cl)cc2)cc1	13	-12	4	-8	-10	0
FC(F)(F)c1cnc(N2CCCN(C(=S)Nc3ccccc3)CC2)c(Cl)c1	-5	11	17*	-10	5	7
CC(C)Sc1nc(N)nc(-c2cccs2)c1C#N	-16	22	1	-3	-21	32
Cn1c(N)c(N=Nc2ccc(S(N)(=O)=O)cc2)c(=O)n(C)c1=O	14	-7	0	-4	15	60*
CN(C)C(CNC(=O)c1ccc2c(c1)S(=O)(=O)c1ccccc1C2=O)c1ccco1 (stereo unspecified)	-18	18	3	-26	-14	74*
CC(=O)OCCCNc1cc(Sc2nc3ccccc3s2)c2nonc2c1[N+](=O)[O-]	7	18	0	-1	-21	30
COc1ccc(NC(=O)Nc2c[nH]c(=O)[nH]c2=O)cc1OC	1	-11	0	-1	3	-5
COc1ccccc1CCC(=O)Nc1ccc2c(c1)c(=O)n(C)n2Cc1cccc(C(F)(F)F)c1	/	4	2	/	1	/
O=C(NCCc1nc2ccccc2[nH]1)c1ccc(Cl)c([N+](=O)[O-])c1	-22	19	3	-18	9	32
COC(=O)c1ccc(Cn2nnc3c(=O)[nH]c(C4CCN(S(=O)(=O)c5cc(C)ccc5C)CC4)nc32)cc1	-19	12	0	-22	-18	4
COc1ccc(N=C2SCC(c3ccc([N+](=O)[O-])cc3)=NN2CCO)cc1	-18	-7	15*	-3	15	5
COc1ccc(CCNC(=O)c2ccc3c(c2)N(Cc2ccccc2)CCS3)cc1OC	-4	18	8	-12	-4	57*
CCCOc1ccc(/C=N/NC(=O)CN(c2ccc(OCC)cc2)S(C)(=O)=O)cc1	-13	-13	4	-46	16	5
CC1CCN(C(=O)CNC(=O)c2ccc(Cl)cc2Cl)CC1	-19	-6	0	-28	31*	3
O=c1c2ccccc2nc(/C=C/c2cccc([N+](=O)[O-])c2)n1CCCO	-29	-5	1	-19	28*	30
O=C(Cn1cnc(S(=O)(=O)N2CCCC2)c1)Nc1ccc(OC(F)(F)F)cc1	-14	7	-1	0	1	5
O=C(OCn1ncc(Cl)c(Cl)c1=O)c1ccc(F)cc1	32*	/	/	27	/	10
CN(C)CCCn1c(=O)n(C2CCCCC2)c(=O)c2c3c(sc21)CCCCC3	-22	10	4	-24	-8	19
COc1cc(/C=C2/SC(=S)N(Cc3ccccc3)C2=O)cc(Cl)c1O	67*	-19	6	95*	3	-12
NC(=S)NNC(=O)C12CC3CC(CC(C3)C1)C2	27	-6	19*	29	8	13
